Laboratory results from ChEMBL document CHEMBL1122697, “Resolved 3-(3-hydroxyphenyl)-N-n-propylpiperidine and its analogues: central dopamine receptor activity” (1984).

Tests used:
Rattus norvegicus [1] = species: Rattus norvegicus; assay: Half-maximal decrease of DOPA accumulation upon reserpine pretreatment in the limbic system of rat brain; type: functional
Rattus norvegicus [2] = species: Rattus norvegicus; assay: Low dose of compound giving significant reduction and increase in motor activity without pretreatment was determined; motor activity 58% of control was observed at the lowest dose; type: functional
Method in brief: (§1)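 Non-pretreated male Sprague-Dawley rats received the compound sc in the neck (n = 4). They were placed singly in test cages and put into motility meters 5 min later. Motor activity was recorded over 5-35 min. The dose reported is the lowest giving a significant reduction or increase in activity, expressed as percent of controls.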

Rattus norvegicus [3] = assay: Half-maximal decrease of DOPA accumulation (no reserpine pretreatment) in the striatum of rat brain at dose 3.7 uM/kg; type: functional; set-up: scale not given: the % may be the effect or the level left
Method in brief: (§2)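 Male Sprague-Dawley rats (200-300 g), not pretreated, received the drug sc in the neck, dissolved in saline. NSD 1015 (100 mg/kg) followed 35 min later. Dopa accumulation was measured in limbic and striatal portions. […] Statistics by Student's t test.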

Rattus norvegicus [4] = species: Rattus norvegicus; assay: High dose of compound giving significant reduction and increase in motor activity without pretreatment was determined; motor activity 92% of control was observed at the highest dose; type: functional; method in brief: as §1
Rattus norvegicus [5] = assay: Half-maximal decrease of DOPA accumulation (no reserpine pretreatment) in the limbic system of rat brain at dose 3.7 uM/kg; type: functional; set-up: scale not given: the % may be the effect or the level left; method in brief: as §2
Rattus norvegicus [6] = assay: Effect on HVA level in rat brain striatum regions at a dose of 27 uM/kg sc 60 min before death; type: functional, organism-based
Method in brief: (§3)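 They were killed 60 min later. DOPAC and HVA were measured by HPLC in limbic and striatal brain portions. Values are percent of control means ± standard error of the mean.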

Rattus norvegicus [7] = assay: Effect on HVA level in rat brain limbic regions at a dose of 27 uM/kg sc 60 min before death; type: functional, organism-based; method in brief: as §3
Rattus norvegicus [8] = assay: Effect on DOPAC level in rat brain striatum regions at a dose of 27 uM/kg sc 60 min before death; type: functional, organism-based; method in brief: as §3
Rattus norvegicus [9] = species: Rattus norvegicus; assay: Half-maximal decrease of DOPA accumulation upon reserpine pretreatment in the corpus striatum of rat brain; type: functional
Rattus norvegicus [10] = assay: (§4) Effect on DOPAC level in limbic system of rat brain at a dose of 27 uM/kg sc 60 min before death; type: functional, organism-based; method in brief: as §3
Rattus norvegicus [11] = assay: Motor activity with reserpine pretreatment at dose 53 uM/kg; type: functional
Rattus norvegicus [12] = assay: Motor activity with reserpine pretreatment at dose 133 umol/kg; type: functional
Rattus norvegicus [13] = assay: Half-maximal decrease of DOPA accumulation (no reserpine pretreatment) in the limbic system of rat brain at dose 0.8 uM/kg; type: functional; set-up: scale not given: the % may be the effect or the level left; method in brief: as §2
Rattus norvegicus [14] = assay: Half-maximal decrease of DOPA accumulation (no reserpine pretreatment) in the striatum of rat brain at dose 0.8 uM/kg; type: functional; set-up: scale not given: the % may be the effect or the level left; method in brief: as §2
Rattus norvegicus [15] = species: Rattus norvegicus; assay: Low dose of compound giving significant reduction and increase in motor activity without pretreatment was determined; motor activity 75% of control was observed at the lowest dose; type: functional; method in brief: as §1
Rattus norvegicus [16] = species: Rattus norvegicus; assay: High dose of compound giving significant reduction and increase in motor activity without pretreatment was determined; motor activity 230% of control was observed at the highest dose; type: functional; method in brief: as §1
Rattus norvegicus [17] = assay: Motor activity with reserpine pretreatment at dose 13 uM/kg; type: functional
Rattus norvegicus [18] = assay: as §4; type: functional, organism-based; remark: listed apart in the source
Method in brief: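 Male Sprague-Dawley rats (200-300 g) got a single sc dose of 27 μmol/kg, dissolved in saline. They were killed 60 min later. DOPAC and HVA were measured by HPLC in limbic and striatal brain portions. Values are percent of control means ± standard error of the mean.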

Rattus norvegicus [19] = assay: Motor activity with reserpine pretreatment at dose 14 umol/kg; type: functional
Rattus norvegicus [20] = species: Rattus norvegicus; assay: High dose of compound giving significant reduction and increase in motor activity without pretreatment was determined; motor activity 55% of control was observed at the highest dose; type: functional; method in brief: as §1
Rattus norvegicus [21] = assay: Reduction of DOPA accumulation upon reserpine pretreatment in the corpus striatum of rat brain at a dose of 100 umol/kg; type: functional
Method in brief: (§5)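 Test drug dissolved in saline, injected sc in the neck. 30 min later, NSD 1015 100 mg/kg given. Dopa measured in brain portions (limbic, striatal) and expressed as percent reduction from control levels. Student's t test used for statistics.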

Rattus norvegicus [22] = assay: Half-maximal decrease of DOPA accumulation (no reserpine pretreatment) in the limbic system of rat brain at dose 227 uM/kg; type: functional; set-up: scale not given: the % may be the effect or the level left; method in brief: as §2
Rattus norvegicus [23] = assay: Half-maximal decrease of DOPA accumulation (no reserpine pretreatment) in the striatum of rat brain at dose 227 uM/kg; type: functional; set-up: scale not given: the % may be the effect or the level left; method in brief: as §2
Rattus norvegicus [24] = assay: Reduction of DOPA accumulation upon reserpine pretreatment in the limbic system of rat brain at a dose of 100 umol/kg; type: functional; method in brief: as §5
Rattus norvegicus [25] = assay: Half-maximal decrease of DOPA accumulation (no reserpine pretreatment) in the striatum of rat brain at dose 0.98 uM/kg; type: functional; set-up: scale not given: the % may be the effect or the level left; method in brief: as §2
Rattus norvegicus [26] = assay: Half-maximal decrease of DOPA accumulation (no reserpine pretreatment) in the limbic system of rat brain at dose 3.9 uM/kg; type: functional; set-up: scale not given: the % may be the effect or the level left; method in brief: as §2
Rattus norvegicus [27] = species: Rattus norvegicus; assay: Low dose of compound giving significant reduction and increase in motor activity without pretreatment was determined; motor activity 53% of control was observed at the lowest dose; type: functional; method in brief: as §1
Rattus norvegicus [28] = assay: Half-maximal decrease of DOPA accumulation (no reserpine pretreatment) in the limbic system of rat brain at dose 0.98 uM/kg; type: functional; set-up: scale not given: the % may be the effect or the level left; method in brief: as §2
Rattus norvegicus [29] = species: Rattus norvegicus; assay: Low dose of compound giving significant reduction and increase in motor activity without pretreatment was determined; motor activity 41% of control was observed at the lowest dose; type: functional; method in brief: as §1
Rattus norvegicus [30] = species: Rattus norvegicus; assay: […] without pretreatment was determined; motor activity 137% of control was observed at the highest dose; type: functional
Rattus norvegicus [31] = assay: Motor activity with reserpine pretreatment at dose 3.3 uM/kg; type: functional
Rattus norvegicus [32] = assay: Half-maximal decrease of DOPA accumulation (no reserpine pretreatment) in the striatum of rat brain at dose 0.24 uM/kg; type: functional; set-up: scale not given: the % may be the effect or the level left; method in brief: as §2
Rattus norvegicus [33] = assay: Motor activity with reserpine pretreatment at dose 265 umol/kg; type: functional
Rattus norvegicus [34] = assay: Motor activity with reserpine pretreatment at dose 213 uM/kg; type: functional
Rattus norvegicus [35] = species: Rattus norvegicus; assay: […] without pretreatment was determined; motor activity 40% of control was observed at the highest dose; type: functional
Rattus norvegicus [36] = assay: Half-maximal decrease of DOPA accumulation (no reserpine pretreatment) in the limbic system of rat brain at dose 213 uM/kg; type: functional; set-up: scale not given: the % may be the effect or the level left; method in brief: as §2
Rattus norvegicus [37] = species: Rattus norvegicus; assay: Low dose of compound giving significant reduction and increase in motor activity without pretreatment was determined; motor activity 74% of control was observed at the lowest dose; type: functional; method in brief: as §1
Rattus norvegicus [38] = assay: Half-maximal decrease of DOPA accumulation (no reserpine pretreatment) in the striatum of rat brain at dose 27 uM/kg; type: functional; set-up: scale not given: the % may be the effect or the level left; method in brief: as §2
Rattus norvegicus [39] = assay: Half-maximal decrease of DOPA accumulation (no reserpine pretreatment) in the limbic system of rat brain at dose 0.83 uM/kg; type: functional; set-up: scale not given: the % may be the effect or the level left; method in brief: as §2
Rattus norvegicus [40] = species: Rattus norvegicus; assay: Low dose of compound giving significant reduction and increase in motor activity without pretreatment was determined; motor activity 32% of control was observed at the lowest dose; type: functional; method in brief: as §1
Rattus norvegicus [41] = assay: Motor activity with reserpine pretreatment at dose 7.0 umol/kg; type: functional
Method in brief: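 Test drug dissolved in saline, given sc in the neck (n = 4). Rats placed singly in motility meter cages immediately after dosing. Motor activity recorded as accumulated counts over 0–30 min and compared with controls.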

Rattus norvegicus [42] = assay: Motor activity with reserpine pretreatment at dose 100 uM/kg; type: functional

## CCCCN1CCC[C@H](c2cccc(O)c2)C1
Rattus norvegicus [1]
  ED50: 2.3 µmol/kg
Rattus norvegicus [2]
  Dose: 3.7 µM/kg
Rattus norvegicus [3]
  Control: 76%
Rattus norvegicus [4]
  Dose: 53 µM/kg
Rattus norvegicus [5]
  Control: 72%
Rattus norvegicus [6]
  Level: 52
Rattus norvegicus [7]
  Level: 52
Rattus norvegicus [8]
  Level: 58
Rattus norvegicus [9]
  ED50: 2.2 µmol/kg
Rattus norvegicus [10]
  Level: 55
Rattus norvegicus [11]
  Accumulated counts: 180

## CN1CCC[C@H](c2cccc(O)c2)C1
Rattus norvegicus [9]
  ED50: 2.9 µmol/kg
Rattus norvegicus [12]
  Accumulated counts: 88

## CCCN1CCC[C@H](c2cccc(O)c2)C1
Rattus norvegicus [13]
  Control: 86%
Rattus norvegicus [14]
  Control: 81%
Rattus norvegicus [15]
  Dose: 1.6 µM/kg
Rattus norvegicus [16]
  Dose: 213 µM/kg
Rattus norvegicus [17]
  Accumulated counts: 78
Rattus norvegicus [6]
  Level: 45
Rattus norvegicus [7]
  Level: 52
Rattus norvegicus [18]
  Level: 59
Rattus norvegicus [8]
  Level: 63
Rattus norvegicus [9]
  ED50: 1.3 µmol/kg

## Oc1cccc([C@H]2CCCN(CCc3ccccc3)C2)c1
Rattus norvegicus [19]
  Accumulated counts: 26
Rattus norvegicus [9]
  ED50: 6.9 µmol/kg

## Oc1cccc([C@@H]2CCCNC2)c1
Rattus norvegicus [20]
  Dose: 227 µM/kg
Rattus norvegicus [21]
  Reduction: 26%
Rattus norvegicus [22]
  Control: 50%
Rattus norvegicus [23]
  Control: 44%
Rattus norvegicus [24]
  Reduction: 19%

## CC(C)N1CCC[C@H](c2cccc(O)c2)C1
Rattus norvegicus [25]
  Control: 85%
Rattus norvegicus [6]
  Level: 89
Rattus norvegicus [7]
  Level: 80
Rattus norvegicus [18]
  Level: 70
Rattus norvegicus [26]
  Control: 77%
Rattus norvegicus [8]
  Level: 74
Rattus norvegicus [27]
  Dose: 0.2 µM/kg
Rattus norvegicus [9]
  ED50: 13 µmol/kg
Rattus norvegicus [11]
  Accumulated counts: 49

## CC(C)N1CCC[C@@H](c2cccc(O)c2)C1
Rattus norvegicus [28]
  Control: 74%
Rattus norvegicus [29]
  Dose: 0.2 µM/kg
Rattus norvegicus [30]
  Dose: 13 µM/kg
Rattus norvegicus [31]
  Accumulated counts: 38
Rattus norvegicus [6]
  Level: 68
Rattus norvegicus [7]
  Level: 51
Rattus norvegicus [8]
  Level: 81
Rattus norvegicus [9]
  ED50: 0.45 µmol/kg
Rattus norvegicus [10]
  Level: 60
Rattus norvegicus [32]
  Control: 76%

## Oc1cccc([C@H]2CCCNC2)c1
Rattus norvegicus [33]
  Accumulated counts: 47
Rattus norvegicus [9]
  ED50: 14 µmol/kg

## CN1CCc2cccc3c2[C@H]1Cc1ccc(O)c(O)c1-3 [APOMORPHINE]
Rattus norvegicus [1]
  ED50: 0.19 µmol/kg
Rattus norvegicus [9]
  ED50: 0.22 µmol/kg

## CCCN1CCC[C@@H](c2cccc(O)c2)C1 [PRECLAMOL]
Rattus norvegicus [34]
  Accumulated counts: 12
Rattus norvegicus [35]
  Dose: 213 µM/kg
Rattus norvegicus [6]
  Level: 162
Rattus norvegicus [7]
  Level: 100
Rattus norvegicus [36]
  Control: 95%
Rattus norvegicus [37]
  Dose: 0.8 µM/kg
Rattus norvegicus [8]
  Level: 145
Rattus norvegicus [9]
  ED50: 1.7 µmol/kg
Rattus norvegicus [38]
  Control: 147%
Rattus norvegicus [10]
  Level: 114

## CCCCN1CCC[C@@H](c2cccc(O)c2)C1
Rattus norvegicus [6]
  Level: 142
Rattus norvegicus [7]
  Level: 103
Rattus norvegicus [8]
  Level: 118
Rattus norvegicus [9]
  ED50: 0.77 µmol/kg
Rattus norvegicus [10]
  Level: 91
Rattus norvegicus [39]
  Control: 84%
Rattus norvegicus [40]
  Dose: 3.7 µM/kg
Rattus norvegicus [11]
  Accumulated counts: 63

## Oc1cccc([C@@H]2CCCN(CCc3ccccc3)C2)c1
Rattus norvegicus [41]
  Accumulated counts: 71
Rattus norvegicus [9]
  ED50: 0.13 µmol/kg

## CN1CCC[C@@H](c2cccc(O)c2)C1
Rattus norvegicus [42]
  Accumulated counts: 36
Rattus norvegicus [22]
  Control: 48%
Rattus norvegicus [35]
  Dose: 227 µM/kg
Rattus norvegicus [23]
  Control: 51%
Rattus norvegicus [9]
  ED50: 10 µmol/kg
